Measurements: ChEMBL document CHEMBL3352511, “Pyrrole-3-carboxamides as potent and selective JAK2 inhibitors” (Bioorg Med Chem, 2014)
Values after ≈ are worked out from the molar mass of the structure shown. Active and inactive are the calls of the source. No cut-off for these calls is given here.

What was measured:
[1] = Antiproliferative activity against human DERL7 cells after 72 hrs by Cell Titer-Glo assay; format: functional, cell-based; conditions: DERL7, 72 h
[2] = Solubility of the compound in buffer at pH7; format: physicochemical; conditions: pH 7
[3] = Cmax in Balb nu/nu mouse at 10 mg/kg, iv; format: ADME, organism-based; design: dose 10 mg/kg, route intravenous; conditions: in vivo
How it was run: (§1)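 Overnight-fasted male Nu/Nu mice, single intravenous dose in 10% Tween 80 in 5% dextrose, three mice. Saphenous vein blood taken at predose, 0.083, 0.5, 1, 6 and 24 h. Plasma obtained by centrifugation at 10,000g, 3 min, 4 °C, stored at -80 °C, then analysed by LC/MS/MS.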

[4] = AUC(infinity) in Balb nu/nu mouse at 10 mg/kg, iv; format: ADME, organism-based, Plasma; design: dose 10 mg/kg, route intravenous, time infinity; conditions: Balb nu/nu, plasma; how it was run: as §1
[5] = Clearance in Balb nu/nu mouse at 10 mg/kg, iv; format: ADME, organism-based; design: dose 10 mg/kg, route intravenous; conditions: in vivo; how it was run: as §1
[6] = Volume of distribution at steady state in Balb nu/nu mouse at 10 mg/kg, iv; format: ADME, organism-based; design: dose 10 mg/kg, route intravenous; conditions: in vivo, read-out: Vdss; how it was run: as §1
[7] = Half life in Balb nu/nu mouse at 10 mg/kg, iv; format: ADME, organism-based; design: dose 10 mg/kg, route intravenous; conditions: in vivo; how it was run: as §1
[8] = Cmax in Balb nu/nu mouse at 10 mg/kg, po; format: ADME, organism-based; design: dose 10 mg/kg, route oral; conditions: in vivo
How it was run: (§2)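 Overnight-fasted male Nu/Nu mice, single oral dose in 0.5% methocel, three mice. Saphenous vein blood taken at predose, 0.083, 0.5, 1, 6 and 24 h. Plasma obtained by centrifugation at 10,000g, 3 min, 4 °C, stored at -80 °C, then analysed by LC/MS/MS.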

[9] = AUC(infinity) in Balb nu/nu mouse at 10 mg/kg, po; format: ADME, organism-based; design: time infinity, dose 10 mg/kg, route oral; conditions: plasma; how it was run: as §2
[10] = Half life in Balb nu/nu mouse at 10 mg/kg, po; format: ADME, organism-based; design: dose 10 mg/kg, route oral; conditions: in vivo; how it was run: as §2
[11] = molecular target: Dual specificity protein kinase CLK1 (Homo sapiens) (UniProt P49759); assay: Inhibition of human CLK1 at 0.1 uM
How it was run: (§3)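 KINOMEscan active-site-directed competition binding panel of 442 human kinases, compound tested at 0.1 µM. Primary screen results expressed as % Ctrl, where lower values mean stronger binding.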

[12] = molecular target: Dual specificity protein kinase CLK4 (Homo sapiens) (UniProt Q9HAZ1); assay: Inhibition of human CLK4 at 0.1 uM; how it was run: as §3
[13] = molecular target: Dual specificity tyrosine-phosphorylation-regulated kinase 1A (Homo sapiens) (UniProt Q13627); assay: Inhibition of human DYRK1A at 0.1 uM; how it was run: as §3
[14] = molecular target: JAK3/JAK1 (Homo sapiens) (UniProt P52333+P23458); assay: Inhibition of JAK1/3-induced STAT5 phosphorylation in IL-2-activated human DERL7 cells at 10 uM after 2 hrs by SDS-PAGE analysis; format: cell-based
How it was run: (§4)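 DERL-7 cells were kept in RPMI 1640 with 10% FBS and 20 ng/ml human IL-2, then starved 18 h. Compound was applied for 2 h, followed by IL-2 stimulation (20 ng/ml, 15 min, 37 °C). Cold-PBS-washed cells were lysed in RIPA. Lysates were resolved by SDS-PAGE and western blotted for P-STAT5 and total STAT5, with ECL detection.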

[15] = system: SET-2; assay: Effect on total STAT5 level in human SET2 cells at 0.08 to 10 uM after 2 hrs by SDS-PAGE analysis; format: functional, cell-based
How it was run: (§5)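 SET-2 cells were grown in RPMI 1640 with 10% FBS at 37 °C, 5% CO₂, and exposed to compound or DMSO for 2 h at 37 °C. Cells were washed in cold PBS and lysed in RIPA buffer. Equal lysate amounts went through SDS-PAGE and nitrocellulose transfer, then 5% milk/TBST blocking and overnight 4 °C probing for total STAT3/STAT5 and phospho-STAT, with ECL detection.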

[16] = system: SET-2; assay: Effect on total STAT3 level in human SET2 cells at 0.08 to 10 uM after 2 hrs by SDS-PAGE analysis; format: functional, cell-based; how it was run: as §5
[17] = system: DERL7; assay: Effect on total STAT5 level in IL-2-activated human DERL7 cells at 0.08 to 10 uM after 2 hrs by SDS-PAGE analysis; format: functional, cell-based; how it was run: as §4
[18] = Antitumor activity against human SET2 cells xenografted in SCID mouse assessed as tumor growth inhibition at 15 mg/kg, po bid for 10 consecutive days; format: functional; conditions: SET-2, read-out: TGI
How it was run: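 Female SCID mice, 5–6 weeks old, given 200 Rads whole-body gamma irradiation, then inoculated s.c. with 10^7 SET-2 cells. Dosing by mouth started at 100-200 mm³ tumours; controls received vehicle (0.5% methocel). Seven animals per study.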

[19] = system: SET-2; assay: Inhibition of STAT5 phosphorylation in human SET2 cells xenografted in SCID mouse assessed as tumor growth inhibition at 50 mg/kg, po as single dose measured up to 12 hrs post treatment; format: functional, organism-based; design: dose 50 mg/kg
How it was run: (§6)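 SET-2 s.c. xenografts in irradiated female SCID mice were given one oral dose. Tumours were collected at several post-treatment times, 3 animals per time. Tumour lysates were western blotted for P-STAT5 and P-STAT3, with GAPDH as loading control.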

[20] = system: SET-2; assay: Inhibition of STAT3 phosphorylation in human SET2 cells xenografted in SCID mouse assessed as tumor growth inhibition at 50 mg/kg, po as single dose measured up to 12 hrs post treatment; format: functional, organism-based; design: dose 50 mg/kg; how it was run: as §6
[21] = system: SET-2; assay: Inhibition of STAT5 phosphorylation in human SET2 cells xenografted in SCID mouse assessed as tumor growth inhibition at 30 mg/kg, po as single dose measured at 1 to 3 hrs post treatment; format: functional, organism-based; design: dose 30 mg/kg; how it was run: as §6
[22] = system: SET-2; assay: Inhibition of STAT3 phosphorylation in human SET2 cells xenografted in SCID mouse assessed as tumor growth inhibition at 30 mg/kg, po as single dose measured at 1 to 3 hrs post treatment; format: functional, organism-based; design: dose 30 mg/kg; how it was run: as §6
[23] = system: Mus musculus; assay: Toxicity in human SET2 cells xenografted SCID mouse assessed as reversible body weight loss at 50 mg/kg, po bid administered as 5 days on 5 days off for 3 cycles; format: organism-based; design: dose 50 mg/kg, route oral; conditions: in vivo, 120 h
How it was run: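 SET-2 xenografts (10^7 cells s.c.) in irradiated female SCID mice, seven per study, dosed orally from 100-200 mm³ tumours, with 0.5% methocel vehicle controls. Body weight loss recorded at end of treatment.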

[24] = molecular target: Tyrosine-protein kinase JAK2 (Homo sapiens, UniProt O60674, V617F)
[25] = system: Mus musculus; assay: Toxicity in human SET2 cells xenografted SCID mouse assessed as reversible body weight loss at 30 mg/kg, po bid for 10 consecutive days measured after 10 days; conditions: in vivo, 240 h

Sequence of Dual specificity protein kinase CLK4 (Homo sapiens) (Q9HAZ1 whole entry, looked up): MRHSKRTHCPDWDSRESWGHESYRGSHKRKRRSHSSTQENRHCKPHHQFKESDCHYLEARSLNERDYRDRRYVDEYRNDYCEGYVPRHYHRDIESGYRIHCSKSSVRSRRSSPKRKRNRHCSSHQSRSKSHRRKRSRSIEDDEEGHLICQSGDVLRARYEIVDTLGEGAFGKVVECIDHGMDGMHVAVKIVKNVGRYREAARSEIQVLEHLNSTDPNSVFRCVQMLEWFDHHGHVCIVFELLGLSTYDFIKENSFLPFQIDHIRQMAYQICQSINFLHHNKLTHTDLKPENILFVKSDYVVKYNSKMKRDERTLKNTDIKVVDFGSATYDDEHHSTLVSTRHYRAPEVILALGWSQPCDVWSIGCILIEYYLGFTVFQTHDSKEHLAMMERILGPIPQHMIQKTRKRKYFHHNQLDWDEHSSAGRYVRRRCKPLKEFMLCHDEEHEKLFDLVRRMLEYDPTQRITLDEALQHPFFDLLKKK
Sequence of Tyrosine-protein kinase JAK2 (O60674 whole entry V617F): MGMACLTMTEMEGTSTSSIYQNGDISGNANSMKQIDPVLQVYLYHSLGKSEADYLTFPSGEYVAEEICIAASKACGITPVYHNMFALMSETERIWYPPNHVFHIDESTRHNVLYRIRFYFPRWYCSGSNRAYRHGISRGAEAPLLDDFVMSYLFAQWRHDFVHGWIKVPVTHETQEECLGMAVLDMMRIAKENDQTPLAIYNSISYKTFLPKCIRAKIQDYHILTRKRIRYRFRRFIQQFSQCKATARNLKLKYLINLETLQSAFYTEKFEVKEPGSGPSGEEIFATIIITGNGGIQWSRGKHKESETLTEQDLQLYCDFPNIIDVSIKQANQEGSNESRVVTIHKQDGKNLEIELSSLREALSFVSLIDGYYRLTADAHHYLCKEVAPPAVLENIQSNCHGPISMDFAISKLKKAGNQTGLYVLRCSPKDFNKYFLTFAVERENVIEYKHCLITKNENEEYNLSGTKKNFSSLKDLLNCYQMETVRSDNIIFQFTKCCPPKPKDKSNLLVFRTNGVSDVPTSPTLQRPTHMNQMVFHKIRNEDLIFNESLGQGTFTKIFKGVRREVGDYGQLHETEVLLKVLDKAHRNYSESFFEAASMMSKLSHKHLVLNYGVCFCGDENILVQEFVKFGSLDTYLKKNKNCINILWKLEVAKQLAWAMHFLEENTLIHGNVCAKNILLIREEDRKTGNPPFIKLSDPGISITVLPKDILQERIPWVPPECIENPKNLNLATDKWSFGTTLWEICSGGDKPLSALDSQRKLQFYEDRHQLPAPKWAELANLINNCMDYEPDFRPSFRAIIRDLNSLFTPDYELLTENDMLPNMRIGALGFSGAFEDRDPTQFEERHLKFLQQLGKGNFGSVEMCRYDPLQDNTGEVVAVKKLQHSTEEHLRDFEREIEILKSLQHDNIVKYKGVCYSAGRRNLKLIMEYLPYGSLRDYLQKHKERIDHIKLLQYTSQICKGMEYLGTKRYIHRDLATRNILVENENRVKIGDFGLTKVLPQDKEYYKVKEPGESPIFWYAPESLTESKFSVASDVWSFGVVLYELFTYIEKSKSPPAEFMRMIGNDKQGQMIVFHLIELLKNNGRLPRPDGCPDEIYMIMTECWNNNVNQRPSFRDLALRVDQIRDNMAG
Sequence of Dual specificity protein kinase CLK1 (Homo sapiens) (P49759 whole entry, looked up): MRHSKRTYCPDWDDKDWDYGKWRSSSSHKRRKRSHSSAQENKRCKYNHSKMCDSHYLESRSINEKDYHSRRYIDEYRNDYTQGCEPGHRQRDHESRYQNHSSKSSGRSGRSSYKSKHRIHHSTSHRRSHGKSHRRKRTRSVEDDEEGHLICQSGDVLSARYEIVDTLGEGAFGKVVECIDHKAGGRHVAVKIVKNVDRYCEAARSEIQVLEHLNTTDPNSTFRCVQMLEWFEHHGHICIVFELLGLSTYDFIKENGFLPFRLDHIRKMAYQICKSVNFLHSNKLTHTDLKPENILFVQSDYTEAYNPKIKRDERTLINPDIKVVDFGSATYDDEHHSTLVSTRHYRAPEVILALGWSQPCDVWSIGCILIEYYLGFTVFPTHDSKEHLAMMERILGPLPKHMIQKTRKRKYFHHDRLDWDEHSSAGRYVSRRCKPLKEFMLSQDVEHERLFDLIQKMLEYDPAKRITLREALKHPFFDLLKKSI

Work on `NC(=O)c1cc(-c2ccnc(N)n2)[nH]c1-c1cc(C(F)(F)F)ccc1Cl` yielded an IC50 [1] of 1.88 µM, a solubility [2] of 159 µM (≈ 60.7 µg/mL) and a Cmax [3] of 17.6 µM. For the same molecule, the AUC(0-inf) [4] was 26.4 µM·h, the clearance [5] was 16.2 mL/min/kg and the Vd [6] was 0.9 L/kg. For the same molecule, the half-life [7] was 1.1 h, the Cmax [8] was 4.2 µM and the AUC(0-inf) [9] was 9.5 µM·h. For the same molecule, the half-life [10] was 2.3 h, the inhibition [11] was 1% and the inhibition [12] was 1%. The inhibition [13] was 1%, the inhibition [14] was “Active” and the Activity [15] was “inactive”. The Activity [16] was “inactive”, the Activity [17] was “inactive” and the inhibition in vivo at 15 mg/kg [18] was 50%. The inhibition [19] was “Active”, the inhibition [20] was “Active” and the inhibition [21] was “Active”. For the same molecule, the inhibition [22] was “Active”, the Activity [23] was 15% and the IC50 [24] was 0.48 µM. It also gave an Activity [25] of 6%.
